According to ChEMBL document CHEMBL3352248, “Converting potent indeno[1,2-b]indole inhibitors of protein kinase CK2 into selective inhibitors of the breast cancer resistance protein ABCG2” (J Med Chem, 2015):
Calls of active or inactive are those of the source. No cut-off for these calls is given here.

Experiments:
[1] = target: T1, Broad substrate specificity ATP-binding cassette transporter ABCG2 (Homo sapiens, UniProt Q9UNQ0); assay: Inhibition of ABCG2 (unknown origin) expressed in HEK293 cells assessed as reduction in mitoxantrone efflux after 30 mins by FACS method; assay type: cell-based
T1 sequence (Q9UNQ0 whole entry): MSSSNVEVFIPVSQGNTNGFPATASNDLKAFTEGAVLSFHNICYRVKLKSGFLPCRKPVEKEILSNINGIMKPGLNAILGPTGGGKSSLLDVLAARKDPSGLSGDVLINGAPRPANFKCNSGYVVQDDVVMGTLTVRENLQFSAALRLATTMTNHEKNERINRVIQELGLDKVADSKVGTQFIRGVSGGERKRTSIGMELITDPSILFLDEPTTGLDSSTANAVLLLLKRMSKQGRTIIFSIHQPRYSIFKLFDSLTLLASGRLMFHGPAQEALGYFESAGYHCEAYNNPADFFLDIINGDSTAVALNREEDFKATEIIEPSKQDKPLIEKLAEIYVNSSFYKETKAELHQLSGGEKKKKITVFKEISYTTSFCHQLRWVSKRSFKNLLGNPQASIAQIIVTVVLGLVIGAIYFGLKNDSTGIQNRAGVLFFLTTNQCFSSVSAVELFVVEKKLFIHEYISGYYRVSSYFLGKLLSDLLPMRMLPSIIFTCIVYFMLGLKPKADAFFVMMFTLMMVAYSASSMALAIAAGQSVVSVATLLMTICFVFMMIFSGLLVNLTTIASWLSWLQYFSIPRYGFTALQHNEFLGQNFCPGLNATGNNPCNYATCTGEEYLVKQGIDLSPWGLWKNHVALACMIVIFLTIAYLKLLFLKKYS
In short: (§1)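 HEK293 cells stably transfected with ABCG2 (kept in 0.75 mg/mL G418) were seeded at 1.0 × 10^5/well and grown 72 h. They were then exposed to 5 μM mitoxantrone for 30 min at 37 °C with or without compound, washed and trypsinized. Intracellular fluorescence was read by flow cytometry (FL4, ≥10,000 events).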

[2] = target: Casein kinase II (Homo sapiens, UniProt P19784+P67870+P68400); assay: Inhibition of human recombinant CK2a1/CK2b holoenzyme expressed in Escherichia coli BL21(DE3) pre-incubated for 10 mins before substrate addition by capillary electrophoresis based assay
Sequence of Casein kinase II (P67870 whole entry): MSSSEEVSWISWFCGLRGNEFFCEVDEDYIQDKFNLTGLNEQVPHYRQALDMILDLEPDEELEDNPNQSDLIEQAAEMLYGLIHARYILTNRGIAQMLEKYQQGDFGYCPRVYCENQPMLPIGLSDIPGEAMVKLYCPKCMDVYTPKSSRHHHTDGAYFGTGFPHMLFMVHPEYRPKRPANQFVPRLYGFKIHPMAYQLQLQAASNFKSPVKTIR
Sequence of Casein kinase II (P68400 whole entry): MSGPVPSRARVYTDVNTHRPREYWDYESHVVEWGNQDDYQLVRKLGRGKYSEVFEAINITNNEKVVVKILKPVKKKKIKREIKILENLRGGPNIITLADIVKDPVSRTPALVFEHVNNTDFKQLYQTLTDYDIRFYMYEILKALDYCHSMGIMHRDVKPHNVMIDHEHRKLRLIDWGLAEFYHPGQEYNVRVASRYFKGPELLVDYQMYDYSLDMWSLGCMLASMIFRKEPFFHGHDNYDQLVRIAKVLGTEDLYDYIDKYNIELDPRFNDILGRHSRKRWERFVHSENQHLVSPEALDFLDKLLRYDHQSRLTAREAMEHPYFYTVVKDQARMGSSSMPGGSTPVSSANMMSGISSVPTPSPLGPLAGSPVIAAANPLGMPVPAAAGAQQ
Sequence of Casein kinase II (P19784 whole entry): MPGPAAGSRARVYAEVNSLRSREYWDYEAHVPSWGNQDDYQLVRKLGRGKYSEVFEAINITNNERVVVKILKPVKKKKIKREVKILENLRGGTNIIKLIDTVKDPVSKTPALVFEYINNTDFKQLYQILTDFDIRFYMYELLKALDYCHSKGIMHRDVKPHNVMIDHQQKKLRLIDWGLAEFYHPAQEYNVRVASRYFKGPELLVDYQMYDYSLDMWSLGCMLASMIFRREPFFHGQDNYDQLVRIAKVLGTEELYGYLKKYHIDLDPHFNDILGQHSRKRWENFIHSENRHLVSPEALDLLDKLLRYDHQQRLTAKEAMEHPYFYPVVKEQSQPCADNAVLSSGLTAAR

[3] = target: T2, ABCG2 (Homo sapiens, UniProt Q9UNQ0); assay: Inhibition of ABCG2 (unknown origin) expressed in HEK293 cells assessed as reduction in mitoxantrone efflux at 10 uM after 30 mins by FACS method; assay type: cell-based; details: HEK293 cells expressing ABCG2, probe mitoxantrone; in short: as §1
T2 sequence (Q9UNQ0 whole entry): T1 sequence (Q9UNQ0 whole entry)

[4] = system: ABCG2; assay: Selectivity index, ratio of IC50 for intrinsic cytotoxicity against HEK293 cells to IC50 for ABCG2 (unknown origin) expressed in HEK293 cells; assay type: toxicity, cell-based; details: human, HEK293 cells expressing ABCG2, read-out: Selectivity Index
[5] = Intrinsic cytotoxicity against HEK293 cells assessed as reduction in cell viability after 72 hrs by MTT assay; assay type: cell-based; details: human, read-out: IG50
In short: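 Wild-type HEK293 cells were seeded at 1 × 10^4/well, incubated overnight, then treated with compound (0–250 μM) for 72 h. MTT at 0.5 mg/mL was added for 4 h at 37 °C. Formazan was dissolved in DMSO/ethanol 1:1, and absorbance was read at 570 nm minus 690 nm to give IG50.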

[6] = system: HEK293; assay: Selectivity index, ratio of IC50 for human recombinant CK2a1/CK2b holoenzyme expressed in Escherichia coli BL21(DE3) to IC50 for ABCG2 (unknown origin) expressed in HEK293 cells
[7] = system: MCF7; assay: Inhibition of cell proliferation of human MCF7 cells assessed as DNA synthesis at 20 uM after 48 hrs by EdU-click assay; assay type: functional; parameters: scale not given: the % may be the effect or the level left
In short: (§2)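 MCF-7 cells were grown in RPMI 1640 GlutaMax plus 10% FCS, seeded 5.0 × 10^4/well and incubated overnight. They were then exposed to inhibitor at 20 or 100 μM for 24 or 48 h (37 °C, 5% CO2), with 1% DMSO as control. EdU was incorporated and click-coupled to TAMRA azide, with Hoechst counterstain. Microscope counts gave TAMRA-positive nuclei as a percentage of total nuclei. Values are the mean (±SD) of four assays.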

[8] = system: MCF7; assay: Induction of cell death in human MCF7 cells assessed as viable cell level at 20 to 100 uM after 24 hrs by Hoechst 33258 staining based fluorescence assay; assay type: functional
In short: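 MCF-7 cells grown in RPMI 1640 GlutaMax with 10% fetal calf serum, seeded at 5.0 × 10^4 cells/well and left overnight. Medium then replaced with fresh medium holding inhibitor at 20 or 100 μM, with 1% DMSO as control, for 24 h at 37 °C, 5% CO2. Nuclei stained with Hoechst 33258 (3 μg/mL in methanol, 30 min, room temperature, dark). Total cells counted and nuclear morphology examined by fluorescence microscopy.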

[9] = system: MCF7; assay: Induction of apoptosis in human MCF7 cells assessed as reduction in nuclear size at 20 to 100 uM after 24 hrs by Hoechst 33258 staining based fluorescence assay; assay type: functional, cell-based
In short: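 MCF-7 cells grown in RPMI 1640 GlutaMax with 10% fetal calf serum, seeded 5.0 × 10^4 cells/well and incubated overnight. Medium then replaced with medium containing compound at 20 or 100 μM; 1% DMSO as control. Incubation 24 h at 37 °C, 5% CO2. Nuclei stained with Hoechst 33258 (3 μg/mL in methanol), 30 min at room temperature in the dark. Nuclear morphology examined by fluorescence microscopy.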

[10] = system: MCF7; assay: Induction of cell damage in human MCF7 cells at 20 to 100 uM after 24 hrs by Hoechst 33258 staining based fluorescence assay; assay type: functional
In short: (§3)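 MCF-7 cells in RPMI 1640 GlutaMax with 10% FCS, seeded 5.0 × 10^4 per well and left overnight. Medium was replaced with inhibitor at 20 or 100 μM, with 1% DMSO as control, for 24 h at 37 °C, 5% CO2. Nuclei were stained with Hoechst 33258 (3 μg/mL in methanol) for 30 min at room temperature in the dark and examined by fluorescence microscopy (DAPI filter) for nuclear morphology.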

[11] = system: MCF7; assay: Induction of apoptosis in human MCF7 cells assessed as chromatin condensation at 20 to 100 uM after 24 hrs by Hoechst 33258 staining based fluorescence assay; assay type: functional, cell-based; details: in the assay text read “100 uM” for “20 to 100 uM”; in short: as §3
[12] = system: MCF7; assay: Inhibition of cell proliferation of human MCF7 cells assessed as DNA synthesis at 20 uM after 24 hrs by EdU-click assay; assay type: functional; parameters: scale not given: the % may be the effect or the level left; in short: as §2
[13] = system: MCF7; assay: Inhibition of cell proliferation of human MCF7 cells assessed as DNA synthesis at 100 uM after 24 hrs by EdU-click assay; assay type: functional, cell-based; in short: as §2

With O=C1CC(c2ccccc2)Cc2c1c1c(n2Cc2ccccc2)-c2ccccc2C1=O (stereo unspecified) the IC50 [1] was 0.96 µM, the IC50 [2] was 55 µM and the inhibition at 0.5 h, 10 µM [3] was 68%. The selectivity ratio [4] was 18 and the CC50 at 72 h [5] was 16.9 µM.
In the case of CC1CCc2c(c3c(n2C(C)C)-c2ccccc2C3=O)C1=O (stereo unspecified), the IC50 [1] is reported as 20 µM and the inhibition at 0.5 h, 10 µM [3] is reported as 40%.
In the case of COc1ccc(CCn2c3c(c4c2-c2ccccc2C4=O)C(=O)CCC3)cc1, the IC50 [1] is reported as 0.7 µM, the inhibition at 0.5 h, 10 µM [3] is reported as 131% and the CC50 at 72 h [5] is reported as 68.5 µM. For the same compound, the Ratio IC50 [6] was 6.
With COc1ccccc1CCn1c2c(c3c1-c1ccccc1C3=O)C(=O)CCC2 the IC50 [1] was 0.21 µM, the IC50 [2] was 1.4 µM and the inhibition at 0.5 h, 10 µM [3] was 106%. The selectivity ratio [4] was 130, the CC50 at 72 h [5] was 27.2 µM and the Ratio IC50 [6] was 7.
In the case of CC1CC(=O)c2c3c(n(C(C)C)c2C1)-c1ccccc1C3=O (stereo unspecified), the IC50 [1] is reported as 4.1 µM and the inhibition at 0.5 h, 10 µM [3] is reported as 65%.
For CC(C)n1c2c(c3c1-c1ccccc1C3=O)C(=O)C(Cc1ccccc1)(Cc1ccccc1)CC2, the IC50 [1] was 0.61 µM, the IC50 [2] was 11 µM and the inhibition at 0.5 h, 10 µM [3] was 90%. For the same compound, the selectivity ratio [4] was 10, the CC50 at 72 h [5] was 6 µM and the Ratio IC50 [6] was 18.
With O=C1CC(c2ccccc2)Cc2c1c1c(n2CCc2ccccc2)-c2ccccc2C1=O (stereo unspecified) the IC50 [1] was 0.49 µM, the IC50 [2] was 15 µM and the inhibition at 0.5 h, 10 µM [3] was 83%. For the same compound, the selectivity ratio [4] was 41, the CC50 at 72 h [5] was 20.1 µM and the Ratio IC50 [6] was 30.
With O=C1CCCc2c1c1c(n2CCc2ccccc2)-c2ccccc2C1=O the IC50 [1] was 0.43 µM, the IC50 [2] was 7 µM and the inhibition at 0.5 h, 10 µM [3] was 100%. For the same compound, the selectivity ratio [4] was 71, the CC50 at 72 h [5] was 30.7 µM and the Ratio IC50 [6] was 16.
Compound COc1ccc2c3c([nH]c2c1)[C@H](CC(C)C)N1C(=O)[C@H](CCC(=O)OC(C)(C)C)NC(=O)[C@@H]1C3 has a CC50 at 72 h [5] of 32 µM.
For COc1ccc2[nH]cc(CCNC(=O)c3cc(=O)c4c(OCc5ccc(Br)cc5)cccc4o3)c2c1, the IC50 [1] was 0.13 µM, the inhibition at 0.5 h, 10 µM [3] was 98% and the CC50 at 72 h [5] was 96 µM.
Work on CCc1c2c(nc3ccc(O)cc13)-c1cc3c(c(=O)n1C2)COC(=O)[C@]3(O)CC [7-ETHYL-10-HYDROXYCAMPTOTHECIN] yielded a CC50 at 72 h [5] of 0.005 µM.
With CC(C)n1c2c(c3c1-c1ccccc1C3=O)C(=O)CCC2 the IC50 [1] was 35 µM and the inhibition at 0.5 h, 10 µM [3] was 15%.
Work on CC1CC(=O)c2c3c(n(CCc4ccccc4)c2C1)-c1ccccc1C3=O (stereo unspecified) yielded an IC50 [1] of 0.23 µM, an inhibition at 0.5 h, 10 µM [3] of 100% and a CC50 at 72 h [5] greater than 100 µM. It also gave a Ratio IC50 [6] of 11.
CC(C)=CCOc1cccc2c1-c1c(c3c(n1C(C)C)CCCC3=O)C2=O gave an IC50 [1] of 1.6 µM, an Activity [7] of 1.3% and an inhibition at 0.5 h, 10 µM [3] of 60%. For the same compound, the Activity [8] was 10%, the Activity [9] was “Active” and the CC50 at 72 h [5] was 31 µM. The Activity [10] was “Active”, the Activity [11] was “Active” and the Activity [12] was 14%. For the same compound, the inhibition [13] was “Active”.
COc1cccc(CCn2c3c(c4c2-c2ccccc2C4=O)C(=O)CCC3)c1 showed an IC50 [1] of 0.31 µM, an IC50 [2] of 5.1 µM and an inhibition at 0.5 h, 10 µM [3] of 78%. It also gave a selectivity ratio [4] of 41, a CC50 at 72 h [5] of 12.7 µM and a Ratio IC50 [6] of 16.
Compound O=C1c2c(O)ccc(O)c2C(=O)c2c(NCCNCCO)ccc(NCCNCCO)c21 [MITOXANTRONE] has a CC50 at 72 h [5] of 0.009 µM.
In the case of O=C1CCCc2c1c1c(n2Cc2ccccc2)-c2ccccc2C1=O, the IC50 [1] is reported as 30 µM, the IC50 [2] is reported as 15 µM and the inhibition at 0.5 h, 10 µM [3] is reported as 18%. It also gave a Ratio IC50 [6] of 0.5.
With O=C1CCCc2c1c1c(n2CCCc2ccccc2)-c2ccccc2C1=O the IC50 [1] was 0.79 µM, the IC50 [2] was 6 µM and the inhibition at 0.5 h, 10 µM [3] was 83%. The selectivity ratio [4] was greater than 127, the CC50 at 72 h [5] was greater than 100 µM and the Ratio IC50 [6] was 8.
With CC(C)=CCOc1cccc2c1C(=O)c1c3c(n(C(C)C)c1-2)CCCC3=O the IC50 [1] was 3 µM and the inhibition at 0.5 h, 10 µM [3] was 74%.
CC1CC(=O)c2c3c(n(Cc4ccccc4)c2C1)-c1ccccc1C3=O (stereo unspecified) gave an IC50 [1] of 15 µM, an IC50 [2] of 35 µM and an inhibition at 0.5 h, 10 µM [3] of 33%. The Ratio IC50 [6] was 2.
